Experimental data as given in ChEMBL document CHEMBL5108071, “Potent and Specific Activators for Mitochondrial Sirtuins Sirt3 and Sirt5” (J Med Chem, 2022).

Legend:
[1] = target: T1, NAD-dependent protein deacylase sirtuin-5, mitochondrial (Homo sapiens, UniProt Q9NXA8); assay: Binding affinity to N-terminal his-tagged human SIRT5 (34 to 302 residues) expressed in Escherichia coli assessed as dissociation constant using NAD+ as substrate
How it was run: (§1)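 MST binding: Sirt5 labelled 2 h at room temperature in the dark with twofold molar excess FITC in PBS pH 7.4, free dye removed; 10 nM labelled protein incubated with ligand plus saturating 0.5 mM peptide or 5 mM NAD+ in PBS, 10% DMSO, 30 min on ice; read at 25 °C.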

[2] = target: T1, NAD-dependent protein deacylase sirtuin-5, mitochondrial; assay: Binding affinity to N-terminal his-tagged human SIRT5 (34 to 302 residues) expressed in Escherichia coli assessed as dissociation constant using CPS1-succK537 peptide as substrate; how it was run: as §1

T1 sequence (Q9NXA8 whole entry, the tested form may be a part): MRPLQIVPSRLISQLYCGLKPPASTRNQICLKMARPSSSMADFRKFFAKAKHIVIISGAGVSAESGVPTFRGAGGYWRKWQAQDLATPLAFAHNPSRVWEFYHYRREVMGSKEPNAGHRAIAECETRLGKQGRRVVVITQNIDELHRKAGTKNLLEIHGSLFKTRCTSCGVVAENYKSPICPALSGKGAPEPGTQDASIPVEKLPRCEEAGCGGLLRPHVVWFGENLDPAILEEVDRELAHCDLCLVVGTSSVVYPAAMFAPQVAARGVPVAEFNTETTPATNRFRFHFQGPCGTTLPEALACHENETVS

A Kd [1] of 28 µM and a Kd [2] of 24 µM were found for CCOC(=O)C1=CN(C(=O)c2ccccc2)C=C(C(=O)OCC)C1c1ccsc1 in this work.
